Laboratory results as given in ChEMBL document CHEMBL4270638, “Sulfonyl-containing phenyl-pyrrolyl pentane analogues: Novel non-secosteroidal vitamin D receptor modulators with favorable physicochemical properties, pharmacokinetic properties and anti-tumor activity” (Eur J Med Chem, 2018).
pEC50, pIC50: −log10 of the molar value. Values after ≈ are worked out from the molar mass of the structure shown. Active and inactive are the calls of the source. The calls are words filed in the database; no cut-off is given here.

Assays:
[1] = tested on: BXPC-3; assay: Antiproliferative activity against human BxPC3 cells after 24 hrs by MTT assay; type: functional, cell-based; settings: BXPC-3, 24 h
[2] = tested on: MCF7; assay: Antiproliferative activity against human MCF7 cells after 24 hrs by MTT assay; type: functional, cell-based; settings: MCF7, 24 h
[3] = tested on: PC-3; assay: Antiproliferative activity against human PC3 cells after 24 hrs by MTT assay; type: functional, cell-based; settings: PC-3, 24 h
[4] = tested on: MCF7; assay: Cell cycle arrest in human MCF7 cells expressing scrambled siRNA assessed as accumulation at G0/G1 phase at 1 uM after 24 hrs by propidium iodide staining based flow cytometry (reference value: 49.28%); type: functional
[5] = tested on: MCF7; assay: Cell cycle arrest in human MCF7 cells expressing scrambled siRNA assessed as accumulation at G2/M phase at 1 uM after 24 hrs by propidium iodide staining based flow cytometry (reference value: 19.6%); type: functional
[6] = tested on: MCF7; assay: Cell cycle arrest in human MCF7 cells expressing scrambled siRNA assessed as accumulation at S phase at 1 uM after 24 hrs by propidium iodide staining based flow cytometry (reference value: 29.79%); type: functional
[7] = tested on: MCF7; assay: Cell cycle arrest in human MCF7 cells expressing VDR siRNA assessed as accumulation at G0/G1 phase at 1 uM after 24 hrs by propidium iodide staining based flow cytometry (reference value: 49.17%); type: functional
[8] = tested on: MCF7; assay: Cell cycle arrest in human MCF7 cells expressing VDR siRNA assessed as accumulation at G2/M phase at 1 uM after 24 hrs by propidium iodide staining based flow cytometry (reference value: 17.57%); type: functional
[9] = tested on: MCF7; assay: Cell cycle arrest in human MCF7 cells expressing VDR siRNA assessed as accumulation at S phase at 1 uM after 24 hrs by propidium iodide staining based flow cytometry (reference value: 32%); type: functional
[10] = tested on: MCF7; assay: Induction of apoptosis in human MCF7 cells expressing scrambled siRNA assessed as live cells at 1 uM after 24 hrs by Annexin-V-FITC/propidium iodide staining based flow cytometry (reference value: 97.93%); type: functional
[11] = tested on: MCF7; assay: Induction of apoptosis in human MCF7 cells expressing scrambled siRNA assessed as early apoptotic cells at 1 uM after 24 hrs by Annexin-V-FITC/propidium iodide staining based flow cytometry (reference value: 0.93%); type: functional
[12] = tested on: MCF7; assay: Induction of apoptosis in human MCF7 cells expressing scrambled siRNA assessed as late apoptotic cells at 1 uM after 24 hrs by Annexin-V-FITC/propidium iodide staining based flow cytometry (reference value: 0.98%); type: functional
[13] = tested on: MCF7; assay: Induction of apoptosis in human MCF7 cells expressing scrambled siRNA assessed as necrotic cells at 1 uM after 24 hrs by Annexin-V-FITC/propidium iodide staining based flow cytometry (reference value: 0.16%); type: functional
[14] = tested on: MCF7; assay: Induction of apoptosis in human MCF7 cells expressing VDR siRNA assessed as live cells at 1 uM after 24 hrs by Annexin-V-FITC/propidium iodide staining based flow cytometry (reference value: 98.35%); type: functional
[15] = tested on: MCF7; assay: Induction of apoptosis in human MCF7 cells expressing VDR siRNA assessed as early apoptotic cells at 1 uM after 24 hrs by Annexin-V-FITC/propidium iodide staining based flow cytometry (reference value: 0.49%); type: functional
[16] = tested on: MCF7; assay: Induction of apoptosis in human MCF7 cells expressing VDR siRNA assessed as late apoptotic cells at 1 uM after 24 hrs by Annexin-V-FITC/propidium iodide staining based flow cytometry (reference value: 1.01%); type: functional
[17] = tested on: MCF7; assay: Induction of apoptosis in human MCF7 cells expressing VDR siRNA assessed as necrotic cells at 1 uM after 24 hrs by Annexin-V-FITC/propidium iodide staining based flow cytometry (reference value: 0.15%); type: functional
[18] = Solubility of the compound in water at pH 7.4 by HPLC method; type: physicochemical
How it was run: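 Aqueous solubility measured at pH 7.4, with samples quantified by HPLC.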

[19] = Half life in rat liver microsomes in presence of NADPH by HPLC method; type: ADME, microsome
How it was run: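 Compounds incubated with rat liver microsomes plus NADPH. Remaining compound quantified by HPLC at 0, 5, 10, 20, 30, 45, 60 and 90 min, and half-life calculated.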

[20] = molecular target: T1, Vitamin D3 receptor (Homo sapiens, UniProt P11473); assay: Displacement of fluormone VDR red from human full-length VDR after 4 hrs by fluorescence polarization assay
T1 sequence (P11473 whole entry): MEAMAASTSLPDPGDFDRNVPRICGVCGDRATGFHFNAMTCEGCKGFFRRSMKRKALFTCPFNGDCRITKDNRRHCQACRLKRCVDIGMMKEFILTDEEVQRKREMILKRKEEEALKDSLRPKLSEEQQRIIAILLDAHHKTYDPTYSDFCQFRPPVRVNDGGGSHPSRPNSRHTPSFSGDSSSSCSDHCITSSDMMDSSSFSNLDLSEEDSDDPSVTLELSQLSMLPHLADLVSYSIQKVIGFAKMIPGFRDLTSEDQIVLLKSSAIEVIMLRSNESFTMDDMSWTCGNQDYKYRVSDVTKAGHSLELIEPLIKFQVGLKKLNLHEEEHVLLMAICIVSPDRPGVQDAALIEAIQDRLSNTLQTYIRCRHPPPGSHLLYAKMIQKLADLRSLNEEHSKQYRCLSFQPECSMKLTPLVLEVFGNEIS

[21] = molecular target: T2, Retinoic acid receptor RXR-alpha/Vitamin D3 receptor (Homo sapiens, UniProt P11473+P19793); assay: Transactivation of recombinant human VDR/RXRalpha expressed in HEK293 cells after 24 hrs by Dual-luciferase reporter gene assay; type: cell-based
T2 sequence (P11473 whole entry): T1 sequence (P11473 whole entry)
T2 sequence (P19793 whole entry): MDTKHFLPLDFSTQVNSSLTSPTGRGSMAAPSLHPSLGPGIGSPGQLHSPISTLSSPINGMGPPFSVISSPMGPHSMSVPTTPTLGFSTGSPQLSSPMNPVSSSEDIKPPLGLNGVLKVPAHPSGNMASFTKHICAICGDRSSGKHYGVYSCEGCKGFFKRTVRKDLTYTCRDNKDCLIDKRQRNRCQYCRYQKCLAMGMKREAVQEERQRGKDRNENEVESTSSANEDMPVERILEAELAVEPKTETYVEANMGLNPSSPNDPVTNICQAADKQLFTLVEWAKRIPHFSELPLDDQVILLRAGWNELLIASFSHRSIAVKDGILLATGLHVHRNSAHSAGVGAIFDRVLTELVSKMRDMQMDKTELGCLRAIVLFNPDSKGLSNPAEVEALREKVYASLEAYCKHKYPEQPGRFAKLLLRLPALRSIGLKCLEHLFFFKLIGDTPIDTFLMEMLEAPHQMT

[22] = tested on: MCF7; assay: Antiproliferative activity against human MCF7 cells expressing VDR siRNA assessed as reduction in BrdU incorporation after 16 hrs by ELISA; type: functional, cell-based; settings: MCF7, 16 h
[23] = AUC in Sprague-Dawley rat at 5 mg/kg, iv by HPLC method; type: ADME, organism-based; settings: in vivo
How it was run: (§1)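 Male Sprague-Dawley rats, 180–220 g, n = 3 per group. Dosed iv at 5 mg/kg or ip at 20 mg/kg in ethanol/EL/saline (1:1:18). Plasma sampled at 0, 0.083, 0.167, 0.25, 0.5, 1, 2, 4, 8, 12 and 24 h and centrifuged 12000 rpm for 10 min. Plasma drug measured by HPLC; parameters by PK modelling; mean ± SD.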

[24] = Half life in Sprague-Dawley rat at 5 mg/kg, iv by HPLC method; type: ADME, organism-based; settings: in vivo; how it was run: as §1
[25] = Mean residence time in Sprague-Dawley rat at 5 mg/kg, iv by HPLC method; type: ADME, organism-based; settings: in vivo; how it was run: as §1
[26] = Clearance in Sprague-Dawley rat at 5 mg/kg, iv by HPLC method; type: ADME, organism-based; settings: in vivo; how it was run: as §1
[27] = AUC in Sprague-Dawley rat at 20 mg/kg, ip by HPLC method; type: ADME, organism-based; settings: in vivo; how it was run: as §1
[28] = Half life in Sprague-Dawley rat at 20 mg/kg, ip by HPLC method; type: ADME, organism-based; settings: in vivo; how it was run: as §1
[29] = Mean residence time in Sprague-Dawley rat at 20 mg/kg, ip by HPLC method; type: ADME, organism-based; settings: in vivo; how it was run: as §1
[30] = Clearance in Sprague-Dawley rat at 20 mg/kg, ip by HPLC method; type: ADME, organism-based; settings: in vivo; how it was run: as §1
[31] = Bioavailability in Sprague-Dawley rat at 20 mg/kg, ip by HPLC method; type: ADME, organism-based; settings: in vivo; how it was run: as §1
[32] = tested on: MCF7; assay: Antitumor activity against human MCF7 cells xenografted in Balb/c nude mouse assessed as reduction in tumor growth at 10 mg/kg, ip administered three times a week for three weeks starting from day 7 after tumor cell inoculation; type: functional, organism-based
How it was run: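 […] BALB/c-nu mice, 10 weeks old. 1×10^7 MCF-7 cells injected into the left fourth mammary fat pad; dosing began at about 50 mm3 tumour volume (day 7), n = 5 per group. Dosed ip at 10 mg/kg in ethanol/EL/saline 1:1:18, three times weekly for three weeks. Tumour volume by calipers = length × width² × 0.5; tumour weight and body weight recorded.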

[33] = tested on: MCF7; assay: Antitumor activity against human MCF7 cells xenografted in Balb/c nude mouse assessed as increase in p21 expression at […], ip administered three times a week for three weeks starting from day 7 after tumor cell inoculation by immunohistochemical analysis; type: functional, organism-based
How it was run: (§2)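 Orthotopic MCF-7 fat-pad xenografts in nude mice, as above. Dosing ip three times weekly for three weeks. Tumours fixed 24 h in 4% neutral buffered paraformaldehyde, paraffin-embedded and cut at 5 µm. Sections dewaxed with antigen retrieval, peroxidase quenched with 3% H2O2 for 10 min, then immunostained for p21, p27 and Bax.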

[34] = tested on: MCF7; assay: Antitumor activity against human MCF7 cells xenografted in Balb/c nude mouse assessed as increase in p27 expression at […], ip administered three times a week for three weeks starting from day 7 after tumor cell inoculation by immunohistochemical analysis; type: functional, organism-based; how it was run: as §2
[35] = tested on: MCF7; assay: Antitumor activity against human MCF7 cells xenografted in Balb/c nude mouse assessed as increase in Bax expression at […], ip administered three times a week for three weeks starting from day 7 after tumor cell inoculation by immunohistochemical analysis; type: functional, organism-based; how it was run: as §2
[36] = tested on: Mus musculus; assay: Hypercalcemic effect in Balb/c nude mouse xenografted with human MCF7 cells assessed as effect on serum calcium level at 0.5 ug/kg, ip administered three times a week for three weeks starting from day 7 after tumor cell inoculation measured on day 27 (reference value: 0.6 umol/ml); settings: in vivo
[37] = tested on: Mus musculus; assay: Hypercalcemic effect in Balb/c nude mouse xenografted with human MCF7 cells assessed as effect on serum calcium level at 0.5 ug/kg, ip administered three times a week for three weeks starting from day 7 after tumor cell inoculation measured on day 17 during compound dosing (reference value: 0.6 umol/ml); settings: in vivo

| Compound | pIC50 [1] | pIC50 [2] | pIC50 [3] | Activity [4] | Activity [5] | Activity [6] | Activity [7] | Activity [8] | Activity [9] | Activity [10] | Activity [11] | Activity [12] | Activity [13] | Activity [14] | Activity [15] | Activity [16] | Activity [17] | solubility [18] | half-life [19] | further results |
| --- | --- | --- | --- | --- | --- | --- | --- | --- | --- | --- | --- | --- | --- | --- | --- | --- | --- | --- | --- | --- |
| CCN(CC)CCNC(=O)c1ccc(C(CC)(CC)c2ccc(OCSc3ccccc3)c(C)c2)n1CC | 5.25 | 5.31 | 5.65 | 55.65% | 11.15% | 31.59% | 51.65% | 17.07% | 30.12% | 96.21% | 0.59% | 2.85% | 0.35% | 97.03% | 0.71% | 1.78% | 0.47% | 25.6 µg/mL (≈ 47.8 µM) | 53.7 min | – |
| CCn1c(C(=O)N[C@@H](C)CO)ccc1C(CC)(CC)c1ccc(OCC(O)C(C)(C)C)c(C)c1 (stereo not given in full) | 4.80 | 4.74 | 5.07 | 55.43% | 11.69% | 31.41% | 51.05% | 18.59% | 29.44% | 95.55% | 1.31% | 2.88% | 0.26% | 96.87% | 0.99% | 1.79% | 0.35% | 1.7 µg/mL (≈ 3.6 µM) | 25.8 min | pIC50 [20]: 6.94; pEC50 [21]: 8.17; pIC50 [22]: < 4.30; AUC [23]: 4650 ng·h/mL; half-life [24]: 173 min; MRT [25]: 5.54 h; clearance [26]: 18 mL/min; AUC [27]: 6040 ng·h/mL; half-life [28]: 208 min; MRT [29]: 5.5 h; CL/F [30]: 55.2 mL/min; bioavailability [31]: 32.5%; Activity [32]: Active |
| C=C1/C(=C\C=C2/CCC[C@]3(C)[C@@H]([C@H](C)CCCC(C)(C)O)CC[C@@H]23)C[C@@H](O)C[C@@H]1O [CALCITRIOL] | – | – | – | 55.16% | 13.4% | 30.32% | 51.38% | 17.15% | 30.33% | 95% | 1.29% | 3.38% | 0.33% | 97.25% | 0.84% | 1.49% | 0.42% | – | – | Activity [33]: Active; Activity [34]: Active; Activity [35]: Active; Activity [36]: 0.61 µmol/mL; Activity [37]: 0.6 µmol/mL |
